Measured values reported in ChEMBL document CHEMBL2086284, “(Z)-1-aryl-3-arylamino-2-propen-1-ones, highly active stimulators of tubulin polymerization: synthesis, structure-activity relationship (SAR), tubulin polymerization, and cell growth inhibition studies” (J Med Chem, 2012).
Activity calls are given as the source filed them. No cut-off for these calls is given here.

How the values were obtained:
K562 = test: Cytotoxicity against human K562 cells after 96 hrs by trypan blue exclusion assay; assay type: functional, cell-based; settings: K562, 96 h
How it was run: (§1)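 Cells grown in DMEM or RPMI with 10% FBS and penicillin-streptomycin. Seeded at 1.0 × 10^5 cells/mL/well in 6-well dishes; compounds were added 24 h later at various concentrations. Viable cells were counted by trypan blue exclusion from duplicate wells after 96 h of treatment, giving a dose-response endpoint.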

DU-145 = test: Cytotoxicity against androgen receptor-deficient human DU145 cells after 96 hrs by trypan blue exclusion assay; assay type: functional, cell-based; settings: DU-145, 96 h; how it was run: as §1
[1] = Cytotoxicity against human MES-SA cells after 96 hrs by trypan blue exclusion assay; assay type: functional, cell-based; how it was run: as §1
HeLa [2] = test: Inhibition of cytoplasmic microtubule polymerization in human HeLa cells at 0.005 uM after 18 hrs by FITC-conjugated DAPI staining based fluorescence microscopy; assay type: cell-based
How it was run: (§2)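 HeLa grown on glass coverslips and exposed for 18 h to test agent (0.25 or 0.5 μM), paclitaxel or vincristine (0.005 μM), or DMSO. Cells were fixed in 4% paraformaldehyde, blocked, permeabilised, and stained with FITC anti-α-tubulin (1:400) and then DAPI (0.5 ug/mL). Mitotic spindles or interphase cytoplasmic microtubules were scored by fluorescence microscopy at 100x.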

HeLa [3] = test: Induction of mitotic arrest in human HeLa cells assessed as unbound chromosome outside metaphase plate at 0.005 uM after 18 hrs by FITC-conjugated DAPI staining based fluorescence microscopy; assay type: functional, cell-based; how it was run: as §2
[4] = Drug resistant, ratio of IC50 for human MESSA/DX5 cells to IC50 for human MESSA cells; assay type: functional, MES-SA
How it was run: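 MES-SA uterine sarcoma cells and the P-glycoprotein-expressing multidrug-resistant MES-SA/DX5 sub-line were grown in DMEM or RPMI with 10% FBS. Cells were plated in 6-well dishes at 1.0 × 10^5 cells/mL/well, dosed at various concentrations 24 h later, and exposed for 96 h. Viable cells were counted by trypan blue exclusion from duplicate wells. The resistant/parental IC50 ratio was taken.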

[5] = Cytotoxicity against human MESSA/DX5 cells after 96 hrs by trypan blue exclusion assay; assay type: functional, cell-based; settings: MES-SA/Dx5, 96 h; how it was run: as §1

Compound | IC50 (K562) | IC50 (DU-145) | also measured
COc1ccc(N/C=C\C(=O)c2cc(OC)c(OC)c(OC)c2)cc1Cl | 250 nM | 200 nM | –
COc1cc(C(=O)/C=C\Nc2ccc(OC(F)(F)F)cc2)cc(OC)c1OC | 20000 nM | 3000 nM | –
COc1cc(C(=O)/C=C\Nc2cccc3[nH]ncc23)cc(OC)c1OC | 2500 nM | 750 nM | –
COc1ccc(N/C=C\C(=O)c2cc(OC)c(OC)c(OC)c2)cc1 | 500 nM | 500 nM | –
COc1ccc(N/C=C\C(=O)c2c(OC)cc(OC)cc2OC)cc1 | 75000 nM | 75000 nM | –
COc1cc(OC)c(N/C=C\C(=O)c2cc(OC)c(OC)c(OC)c2)c(OC)c1 | 50000 nM | 75000 nM | –
COc1cc(C(=O)/C=C\Nc2cccc3cc[nH]c23)cc(OC)c1OC | 2500 nM | 2500 nM | –
COc1cc(C(=O)/C=C\Nc2ccc(Cl)cc2)cc(OC)c1OC | 250 nM | 500 nM | –
COc1cc(C(=O)/C=C\Nc2cc(O)ccc2Cl)cc(OC)c1OC | 2500 nM | 750 nM | –
COc1cc(C(=O)/C=C\Nc2cnc3ccccc3c2)cc(OC)c1OC | 750 nM | 500 nM | –
COc1cc(C(=O)/C=C\Nc2ccc3[nH]c(C)cc3c2)cc(OC)c1OC | 750 nM | 600 nM | –
COc1ccc(N/C=C\C(=O)c2cc(OC)c(OC)c(OC)c2)cc1O | 100 nM | 100 nM | –
COc1ccc(N/C=C\C(=O)c2cc(OC)c(OC)c(OC)c2)cc1N | 250 nM | 100 nM | –
COc1cc(OC)c(C(=O)/C=C\Nc2ccc(Cl)cc2)c(OC)c1 | 25000 nM | 25000 nM | –
COc1cc(C(=O)/C=C\Nc2ccc3cc[nH]c3c2)cc(OC)c1OC | 200 nM | 100 nM | –
COc1ccc(N/C=C\C(=O)c2cc(OC)c(OC)c(OC)c2Br)cc1 | 250 nM | 200 nM | –
COc1cc(OC)c(N/C=C\C(=O)c2c(OC)cc(OC)cc2OC)c(OC)c1 | 50000 nM | 75000 nM | –
CC(=O)O[C@H]1C(=O)[C@@]2(C)[C@H]([C@H](OC(=O)c3ccccc3)[C@]3(O)C[C@H](OC(=O)[C@H](O)[C@@H](NC(=O)c4ccccc4)c4ccccc4)C(C)=C1C3(C)C)[C@]1(OC(C)=O)CO[C@@H]1C[C@@H]2O [PACLITAXEL] | – | – | IC50 [1]: 4 nM; inhibition (HeLa [2]): inactive; Activity (HeLa [3]): Active; Ratio IC50 [4]: >100; IC50 [5]: 750 nM
